Data as given in ChEMBL document CHEMBL1129978, “Effect of structural modification of enol-carboxamide-type nonsteroidal antiinflammatory drugs on COX-2/COX-1 selectivity” (J Med Chem, 1997).

How the values were obtained:
[1] = molecular target: T1, Prostaglandin G/H synthase 1 (Homo sapiens, UniProt P23219); test: Inhibition of human Prostaglandin G/H synthase 1 at 10 ug/mL expressed as mean percent inhibition of control PGE-2 production
Procedure, shortened: (§1)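 Human COX-1 and COX-2 genes expressed in a baculovirus system; microsomes prepared from High Five insect cells and used as the enzyme source. Activity read as PGE2 production. Each dose run in duplicate wells within each experiment, and values given as mean percent inhibition of control PGE2.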

[2] = molecular target: T1, Prostaglandin G/H synthase 1; test: Inhibition of human Prostaglandin G/H synthase 1 at 1 ug/mL expressed as mean percent inhibition of control PGE-2 production; procedure, shortened: as §1
[3] = molecular target: T1, Prostaglandin G/H synthase 1; test: Inhibition of human Prostaglandin G/H synthase 1 at 0.1 ug/mL expressed as mean percent inhibition of control PGE-2 production; procedure, shortened: as §1

T1 sequence (P23219 whole entry): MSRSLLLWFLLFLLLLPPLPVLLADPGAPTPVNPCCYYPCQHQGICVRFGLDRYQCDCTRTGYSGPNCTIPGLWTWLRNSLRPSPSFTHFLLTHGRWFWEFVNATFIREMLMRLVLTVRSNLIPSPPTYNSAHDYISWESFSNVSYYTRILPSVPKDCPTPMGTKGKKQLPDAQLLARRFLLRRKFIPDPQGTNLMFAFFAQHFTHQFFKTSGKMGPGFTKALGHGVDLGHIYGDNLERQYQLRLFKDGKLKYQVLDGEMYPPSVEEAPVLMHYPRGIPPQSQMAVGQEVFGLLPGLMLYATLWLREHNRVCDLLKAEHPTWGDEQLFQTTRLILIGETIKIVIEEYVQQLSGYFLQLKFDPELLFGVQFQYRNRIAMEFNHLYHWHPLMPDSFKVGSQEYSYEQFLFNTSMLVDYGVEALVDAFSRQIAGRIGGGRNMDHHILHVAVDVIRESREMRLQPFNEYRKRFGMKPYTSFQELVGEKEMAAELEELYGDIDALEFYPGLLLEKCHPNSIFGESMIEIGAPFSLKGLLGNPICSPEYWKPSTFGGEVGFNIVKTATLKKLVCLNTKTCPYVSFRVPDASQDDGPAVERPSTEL

Compound | inhibition [1] | inhibition [2] | inhibition [3]
CN1C(O)=C(C(=O)Nc2ccc(Br)cc2)c2ccc(Cl)cc2S1(=O)=O | 100% | 89% | 27%
CN1C(c2nc3ccccc3[nH]2)=C(O)c2ccccc2S1(=O)=O | 16% | 4% | -4%
CN1C(C(=O)Nc2ccc(Cl)cc2)=C(O)c2cc(Cl)ccc2S1(=O)=O | 18% | 23% | 6%
CN1C(C(=O)Nc2nc3ccccc3s2)=C(O)c2ccccc2S1(=O)=O | 95% | 49% | 13%
O=C(Nc1ccc(Cl)cc1Cl)C1=C(O)N(Cc2ccccc2)S(=O)(=O)c2ccc(F)cc21 | 98% | 39% | 3%
O=C1/C(=C(/O)Nc2ccc(Cl)cc2Cl)c2cc(Cl)ccc2C(=O)N1Cc1ccccc1 | 100% | 84% | 6%
CN1C(C(=O)Nc2nccs2)=C(O)c2sc3cc(Cl)ccc3c2S1(=O)=O | 100% | 100% | 99%
CCN1C(O)=C(C(=O)Nc2ccc(Cl)cc2Cl)c2cc(Cl)ccc2S1(=O)=O | 99% | 85% | 36%
CN1C(C(=O)Nc2ccccn2)=C(O)c2ccccc2S1(=O)=O | 35% | 10% | -7%
COc1ccc2c(c1)c1c(n2C)C(O)=C(C(=O)Nc2ccccn2)N(C)S1(=O)=O | 88% | 35% | 1%
Cc1ccc2c(c1)/C(=C(\O)Nc1ncc(C)s1)C(=O)N(C)C2=O | 51% | 52% | 30%
Cc1cnc(NC(=O)C2=C(O)c3ccccc3SC2(C)C)s1 | 16% | 11% | –
COc1ccc2c(c1)C(O)=C(C(=O)Nc1ccccc1)N(C)S2(=O)=O | -3% | -5% | -6%
CC1(C)Sc2ccccc2C(O)=C1C(=O)Nc1cccc(Cl)c1 | 29% | 20% | 3%
CN1C(C(=O)Nc2ccccc2)=C(O)c2ccccc2S1(=O)=O | 26% | 16% | -8%
Cc1cnc(N/C(O)=C2\C(=O)N(C)C(=O)c3ccc(Cl)cc32)s1 | 76% | 35% | 5%
O=C(Nc1ccc(Cl)cc1Cl)C1=C(O)N(Cc2ccccc2)S(=O)(=O)c2ccc(Cl)cc21 | 100% | 54% | 4%
Cn1c(C(=O)Nc2nccs2)c(O)c2ccccc2c1=O | 37% | 11% | 2%
Cn1c(C(=O)Nc2ccccn2)c(O)c2ccccc2c1=O | 19% | -3% | –
CN1C(C(=O)Nc2ccccc2)=C(O)c2c(ccc3ccccc23)S1(=O)=O | 18% | -5% | –
CCn1c2c(c3ccccc31)S(=O)(=O)N(C)C(C(=O)Nc1nccs1)=C2O | 81% | -1% | –
CN1C(O)=C(C(=O)Nc2ccccn2)c2cc(Cl)ccc2S1(=O)=O | 96% | 53% | –

Next, values leading:

inhibition [1] | inhibition [2] | inhibition [3] | Compound
30% | 23% | -4% | CCc1cnc(NC(=O)C2=C(O)c3ccccc3S(=O)(=O)N2C)s1
42% | 10% | 3% | Cc1cnc(NC(=O)C2=C(O)c3ccccc3S(=O)(=O)N2Cc2ccccc2)s1
14% | 6% | 9% | Cc1cnc(NC(=O)C2=C(O)c3cc(C)sc3S(=O)(=O)N2C)s1
100% | 100% | 80% | Cc1cnc(NC(=O)C2=C(O)c3ccc4ccccc4c3S(=O)(=O)N2C)s1
27% | -6% | -2% | CCN1C(C(=O)Nc2ncc(C)s2)=C(O)c2ccccc2S1(=O)=O
61% | 38% | 9% | CN1C(C(=O)Nc2ccccc2)=C(O)c2cc(F)ccc2S1(=O)=O
27% | 11% | 0% | CN1C(C(=O)Nc2ccccn2)=C(O)c2cc(F)ccc2S1(=O)=O
82% | 36% | -4% | Cc1cnc(NC(=O)C2=C(O)c3ccc(F)cc3S(=O)(=O)N2C)s1
94% | 66% | 10% | Cc1cnc(NC(=O)C2=C(O)N(C)S(=O)(=O)c3cc(Cl)ccc32)s1
51% | 17% | – | CN1C(C(=O)Nc2nccs2)=C(O)c2ccccc2S1(=O)=O
– | – | -1% | COc1ccc2c(c1)C(O)=C(C(=O)Nc1ncc(C)s1)N(C)S2(=O)=O
– | 5% | 1% | Cc1cc2c(s1)S(=O)(=O)N(C)C(C(=O)Nc1nccs1)=C2O
